Data reported in paper PMC6102747 (Molecular Medicine Reports, 2018).
Read-outs that look alike come from different tables or passages of the source.

Columns and labels:
[1] = Pharmacokinetics of CsA after oral administration; assay type: in vivo, Sprague-Dawley rats; settings: rats; for increase in the CL/F of CsA / increase in the V/F of CsA / decrease in AUC0-t of CsA / decrease in AUC0-∞ of CsA / decrease in Cmax of CsA: oral CsA 10 mg/kg; for decrease in AUC0-t of CsA / decrease in AUC0-∞ of CsA / decrease in Cmax of CsA: vs control; for decrease in Cmax of CsA: P>0.05
[2] = Pharmacokinetics of CsA after intravenous administration; assay type: in vivo, Sprague-Dawley rats; settings: rats, i.v. CsA 2.5 mg/kg, Q3GA 5 mg/kg i.v. 7 days
Cyp3a1 = test: RT-qPCR mRNA expression in small intestine and liver; assay type: in vivo, rats; settings: vs control
Cyp3a2 [3] = test: as above; assay type: in vivo, rats; settings: vs control
Ugt1a1 [4] = test: as above; assay type: in vivo, rats; settings: vs control
Gstm1 [5] = test: RT-qPCR mRNA expression in liver; assay type: in vivo, rats; settings: vs control
Slco2b1 = test: RT-qPCR mRNA expression in small intestine; assay type: in vivo, rats; settings: vs control
Slco1b2 = test: RT-qPCR mRNA expression in liver; assay type: in vivo, rats; settings: vs control
Mdr1 = test: RT-qPCR mRNA expression in small intestine and liver; assay type: in vivo, rats; settings: vs control
Outline: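 Rats, 3 per group, dosed once daily for 7 days: phosphate buffer 5 ml/kg i.v., test compound 2.5/5/10 mg/kg i.v. in phosphate buffer, ketoconazole 75 mg/kg i.g. in olive oil, or verapamil 4 mg/kg i.g. in water. Olive oil 5 ml/kg gavaged 30 min after day-7 dose. Killed 24 h post-dose after overnight fast; liver and intestinal mucosa snap-frozen. qPCR: 40 cycles, 58°C annealing; 2−ΔΔCq.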

Bcrp = test: RT-qPCR mRNA expression in small intestine and liver; assay type: in vivo, rats; settings: vs control
Mrp2 = test: as above; assay type: in vivo, rats; settings: vs control
Pxr [6] = test: as above; assay type: in vivo, rats; settings: small intestine, vs control, P<0.001
Cyp3a2 [7] = assay type: in vivo, rats; settings: vs control
Ugt1a1 [8] = test: Western blot protein expression in small intestine and liver; assay type: in vivo, rats; settings: vs control, P<0.001
Sult1a1 = test: as above; assay type: in vivo, rats; settings: vs control
Gstm1 [9] = test: Western blot protein expression in liver; assay type: in vivo, rats; settings: vs control
OATP2B1 = test: Western blot protein expression in small intestine; assay type: in vivo, rats; settings: vs control
OATP1B2 = test: Western blot protein expression in liver; assay type: in vivo, rats; settings: vs control
P-gp = test: Western blot protein expression in small intestine and liver; assay type: in vivo, rats; settings: vs control
Pxr [10] = assay type: in vivo, rats; settings: vs control
[11] = high-dose Q3GA 10 mg/kg i.v. 7 days
[12] = low-dose Q3GA 2.5 mg/kg i.v. 7 days
[13] = middle-dose Q3GA 5 mg/kg i.v. 7 days
[14] = liver, high-dose Q3GA 10 mg/kg i.v. 7 days, P<0.05
[15] = liver, low-dose Q3GA 2.5 mg/kg i.v. 7 days, P<0.001
[16] = liver, middle-dose Q3GA 5 mg/kg i.v. 7 days, P<0.001
[17] = small intestine, low-dose Q3GA 2.5 mg/kg i.v. 7 days, P<0.001
[18] = small intestine, middle-dose Q3GA 5 mg/kg i.v. 7 days
[19] = liver, high-dose Q3GA 10 mg/kg i.v. 7 days, P<0.01
[20] = liver, middle-dose Q3GA 5 mg/kg i.v. 7 days, P<0.05
[21] = small intestine, high-dose Q3GA 10 mg/kg i.v. 7 days, P<0.001
[22] = liver, middle-dose Q3GA 5 mg/kg i.v. 7 days, P<0.01
[23] = small intestine, middle-dose Q3GA 5 mg/kg i.v. 7 days, P<0.05
[24] = low-dose Q3GA 2.5 mg/kg i.v. 7 days, P<0.001
[25] = high-dose Q3GA 10 mg/kg i.v. 7 days, P<0.01
[26] = middle-dose Q3GA 5 mg/kg i.v. 7 days, P<0.01
[27] = liver, low-dose Q3GA 2.5 mg/kg i.v. 7 days, P<0.01
[28] = small intestine, high-dose Q3GA 10 mg/kg i.v. 7 days, P<0.01
[29] = small intestine, middle-dose Q3GA 5 mg/kg i.v. 7 days, P<0.01
[30] = liver, high-dose Q3GA 10 mg/kg i.v. 7 days, P<0.001

O=c1c(O[C@@H]2O[C@H](CO)[C@@H](O)[C@H](O)[C@H]2O)c(-c2ccc(O)c(O)c2)oc2cc(O)cc(O)c12 [Q3GA, Quercetin-3-O-β-D-glucoside]
effect on bioavailability of oral CsA ([1]; Q3GA 2.5, 5 or 10 mg/kg i.v. for 7 consecutive days): reduced the bioavailability of oral CsA | increase in the CL/F of CsA ([1]; Q3GA 5 mg/kg daily i.v. 7 days): 72.71% | increase in the V/F of CsA ([1]; Q3GA 5 mg/kg daily i.v. 7 days, P<0.01): 103.32% | increase in the CL/F of CsA ([1]; Q3GA 10 mg/kg daily i.v. 7 days): 79.57% | increase in the V/F of CsA ([1]; Q3GA 10 mg/kg daily i.v. 7 days, P<0.05): 93.19% | decrease in AUC0-t of CsA [1, 11]: 47.79% | decrease in AUC0-∞ of CsA [1, 11]: 46.30% | decrease in Cmax of CsA [1, 11]: 40.41% | decrease in AUC0-t of CsA [1, 12]: 34.26% | decrease in AUC0-∞ of CsA [1, 12]: 34.66% | decrease in Cmax of CsA [1, 12]: 33.12% | decrease in AUC0-t of CsA [1, 13]: 36.32% | decrease in AUC0-∞ of CsA [1, 13]: 34.81% | effect on blood concentration of CsA after intravenous injection of CsA [2]: not affected | decrease in Cyp3a1 mRNA expression (Cyp3a1; [14]): 33.73% | decrease in Cyp3a1 mRNA expression (Cyp3a1; [15]): 65.14% | decrease in Cyp3a1 mRNA expression (Cyp3a1; [16]): 54.94% | decrease in Cyp3a1 mRNA expression (Cyp3a1; small intestine, high-dose Q3GA 10 mg/kg i.v. 7 days, P<0.05): 43.57% | decrease in Cyp3a1 mRNA expression (Cyp3a1; [17]): 63.78% | decrease in Cyp3a1 mRNA expression (Cyp3a1; [18]): 26.08% | decrease in Cyp3a2 mRNA expression (Cyp3a2 [3]; [19]): 34.64% | decrease in Cyp3a2 mRNA expression (Cyp3a2 [3]; [15]): 64.68% | decrease in Cyp3a2 mRNA expression (Cyp3a2 [3]; [20]): 26.18% | decrease in Cyp3a2 mRNA expression (Cyp3a2 [3]; [21]): 39.36% | decrease in Cyp3a2 mRNA expression (Cyp3a2 [3]; [17]): 49.70% | decrease in Cyp3a2 mRNA expression (Cyp3a2 [3]; [18]): 17.93% | decrease in Ugt1a1 mRNA expression (Ugt1a1 [4]; [14]): 41.04% | decrease in Ugt1a1 mRNA expression (Ugt1a1 [4]; [15]): 76.13% | decrease in Ugt1a1 mRNA expression (Ugt1a1 [4]; [22]): 48.78% | decrease in Ugt1a1 mRNA expression (Ugt1a1 [4]; [21]): 37.83% | decrease in Ugt1a1 mRNA expression (Ugt1a1 [4]; [17]): 70.14% | decrease in Ugt1a1 mRNA expression (Ugt1a1 [4]; [23]): 24.08% | increase in Gstm1 mRNA expression (Gstm1 [5]; [11]): 75.09% | increase in Gstm1 mRNA expression (Gstm1 [5]; [24]): 248.40% | increase in Gstm1 mRNA expression (Gstm1 [5]; [13]): 85.41% | decrease in Slco2b1 mRNA expression (Slco2b1; [25]): 39.57% | decrease in Slco2b1 mRNA expression (Slco2b1; [24]): 62.19% | decrease in Slco2b1 mRNA expression (Slco2b1; [13]): 20.49% | decrease in Slco1b2 mRNA expression (Slco1b2; high-dose Q3GA 10 mg/kg i.v. 7 days, P<0.001): 53.54% | decrease in Slco1b2 mRNA expression (Slco1b2; [24]): 68.06% | decrease in Slco1b2 mRNA expression (Slco1b2; [26]): 38.39% | decrease in Mdr1 mRNA expression (Mdr1; [19]): 47.32% | decrease in Mdr1 mRNA expression (Mdr1; [15]): 67.60% | decrease in Mdr1 mRNA expression (Mdr1; [20]): 45.09% | decrease in Mdr1 mRNA expression (Mdr1; [21]): 33.33% | decrease in Mdr1 mRNA expression (Mdr1; [17]): 47.47% | decrease in Mdr1 mRNA expression (Mdr1; small intestine, middle-dose Q3GA 5 mg/kg i.v. 7 days, P<0.001): 17.51% | decrease in Bcrp mRNA expression (Bcrp; liver, high-dose Q3GA 10 mg/kg i.v. 7 days, not significant): 29.23% | decrease in Bcrp mRNA expression (Bcrp; [27]): 56.15% | decrease in Bcrp mRNA expression (Bcrp; liver, middle-dose Q3GA 5 mg/kg i.v. 7 days, not significant): 29.23% | decrease in Bcrp mRNA expression (Bcrp; [28]): 43.68% | decrease in Bcrp mRNA expression (Bcrp; [17]): 63.83% | decrease in Bcrp mRNA expression (Bcrp; [23]): 27.52% | decrease in Mrp2 mRNA expression (Mrp2; [14]): 20.44% | decrease in Mrp2 mRNA expression (Mrp2; [15]): 68.86% | decrease in Mrp2 mRNA expression (Mrp2; [22]): 32.70% | decrease in Mrp2 mRNA expression (Mrp2; [28]): 28.66% | decrease in Mrp2 mRNA expression (Mrp2; [17]): 66.03% | decrease in Mrp2 mRNA expression (Mrp2; [29]): 34.53% | increase in Pxr mRNA expression (Pxr [6]; [11]): 200.21% | increase in Pxr mRNA expression (Pxr [6]; [12]): 415.18% | increase in Pxr mRNA expression (Pxr [6]; [13]): 130.03% | decrease in CYP3A2 protein expression (Cyp3a2 [7]; [30]): 47.16% | decrease in CYP3A2 protein expression (Cyp3a2 [7]; [15]): 54.18% | decrease in CYP3A2 protein expression (Cyp3a2 [7]; [16]): 33.07% | decrease in CYP3A2 protein expression (Cyp3a2 [7]; [28]): 38.67% | decrease in CYP3A2 protein expression (Cyp3a2 [7]; [17]): 55.28% | decrease in CYP3A2 protein expression (Cyp3a2 [7]; [18]): 21.68% | decrease in UGT1A1 protein expression (Ugt1a1 [8]; liver, high-dose Q3GA 10 mg/kg i.v. 7 days): 49.63% | decrease in UGT1A1 protein expression (Ugt1a1 [8]; liver, low-dose Q3GA 2.5 mg/kg i.v. 7 days): 71.06% | decrease in UGT1A1 protein expression (Ugt1a1 [8]; liver, middle-dose Q3GA 5 mg/kg i.v. 7 days): 38.05% | decrease in UGT1A1 protein expression (Ugt1a1 [8]; small intestine, high-dose Q3GA 10 mg/kg i.v. 7 days): 46.57% | decrease in UGT1A1 protein expression (Ugt1a1 [8]; small intestine, low-dose Q3GA 2.5 mg/kg i.v. 7 days): 76.81% | decrease in UGT1A1 protein expression (Ugt1a1 [8]; [18]): 36.26% | decrease in SULT1A1 protein expression (Sult1a1; [27]): 75.89% | decrease in SULT1A1 protein expression (Sult1a1; [21]): 57.47% | decrease in SULT1A1 protein expression (Sult1a1; [17]): 75.44% | decrease in SULT1A1 protein expression (Sult1a1; [23]): 36.33% | increase in GSTM1 protein expression (Gstm1 [9]; high-dose Q3GA 10 mg/kg i.v. 7 days, P<0.05): 229.75% | increase in GSTM1 protein expression (Gstm1 [9]; [24]): 417.29% | increase in GSTM1 protein expression (Gstm1 [9]; [13]): 159.37% | decrease in OATP2B1 protein expression (OATP2B1; [25]): 51.44% | decrease in OATP2B1 protein expression (OATP2B1; [24]): 86.44% | decrease in OATP2B1 protein expression (OATP2B1; [26]): 42.21% | decrease in OATP1B2 protein expression (OATP1B2; [11]): 33.73% | decrease in OATP1B2 protein expression (OATP1B2; low-dose Q3GA 2.5 mg/kg i.v. 7 days, P<0.01): 67.47% | decrease in OATP1B2 protein expression (OATP1B2; [13]): 26.52% | decrease in P-gp protein expression (P-gp; [30]): 47.26% | decrease in P-gp protein expression (P-gp; [15]): 67.93% | decrease in P-gp protein expression (P-gp; [22]): 39.92% | decrease in P-gp protein expression (P-gp; [21]): 41.70% | decrease in P-gp protein expression (P-gp; [17]): 65.31% | decrease in P-gp protein expression (P-gp; [29]): 30.22% | increase in PXR protein expression (Pxr [10]; [27]): 182.93% | increase in PXR protein expression (Pxr [10]; [28]): 147.68% | increase in PXR protein expression (Pxr [10]; [17]): 258.85% | increase in PXR protein expression (Pxr [10]; [23]): 81.66%
